{"source": "BindingDB's records for doi:10.1021/jm4003654", "about": "(Xavier University of Louisiana, 2013)", "key": {"CYP2A6": {"target": "T1, CYP2A6 (Homo sapiens, UniProt P11509)", "T1 sequence (P11509 whole entry)": "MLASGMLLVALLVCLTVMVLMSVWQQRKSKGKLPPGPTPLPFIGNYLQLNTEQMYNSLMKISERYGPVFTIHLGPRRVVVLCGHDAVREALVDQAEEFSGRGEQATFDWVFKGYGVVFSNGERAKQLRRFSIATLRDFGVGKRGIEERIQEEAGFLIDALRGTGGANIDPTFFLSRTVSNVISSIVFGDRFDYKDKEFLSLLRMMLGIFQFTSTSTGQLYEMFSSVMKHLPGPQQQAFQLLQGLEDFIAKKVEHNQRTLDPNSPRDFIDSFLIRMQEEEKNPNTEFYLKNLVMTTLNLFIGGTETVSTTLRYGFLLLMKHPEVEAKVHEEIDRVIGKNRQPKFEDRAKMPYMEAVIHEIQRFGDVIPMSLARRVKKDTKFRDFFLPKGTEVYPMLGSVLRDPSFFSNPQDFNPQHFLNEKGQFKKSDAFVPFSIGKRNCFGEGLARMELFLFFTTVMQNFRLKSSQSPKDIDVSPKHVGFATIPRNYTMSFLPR", "test": "Inhibition of CYP2A6 (unknown origin)-mediated coumarin 7-hydroxylation after 5 mins by spectrofluorimetric analysis", "conditions": "probe coumarin (7-hydroxylation)", "method_in_brief": "(§1)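 Microsomal P450 (final 5 nM) in 0.1 M potassium phosphate pH 7.6 with MgCl2; resorufin ether or coumarin substrate final 5 μM from DMSO stock; inhibitor added in DMSO, DMSO alone for controls. Reaction started with NADPH regenerating system (NADP+, glucose 6-phosphate, G6P dehydrogenase) at 37 °C; product formation followed fluorimetrically as progress curves.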"}, "[1]": {"target": "Cytochrome P450 2B1 (Rattus norvegicus) (UniProt P00176)", "sequence (P00176 whole entry, looked up)": "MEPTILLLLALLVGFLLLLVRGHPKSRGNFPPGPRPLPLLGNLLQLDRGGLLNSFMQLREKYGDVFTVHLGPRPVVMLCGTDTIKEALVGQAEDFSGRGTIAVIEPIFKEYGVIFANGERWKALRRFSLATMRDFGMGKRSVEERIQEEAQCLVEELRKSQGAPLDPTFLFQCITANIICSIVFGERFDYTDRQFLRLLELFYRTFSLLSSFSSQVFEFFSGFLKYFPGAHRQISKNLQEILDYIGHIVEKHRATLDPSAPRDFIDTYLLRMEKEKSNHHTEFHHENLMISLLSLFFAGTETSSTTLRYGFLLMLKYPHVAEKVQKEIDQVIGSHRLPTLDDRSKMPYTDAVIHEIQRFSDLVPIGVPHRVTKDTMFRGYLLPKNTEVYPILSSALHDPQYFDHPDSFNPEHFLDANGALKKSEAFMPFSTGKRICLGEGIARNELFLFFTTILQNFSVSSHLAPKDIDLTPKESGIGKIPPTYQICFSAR", "test": "Inhibition of CYP2B1 (rat)-mediated depentylation of resorufin pentyl ether after 5 mins by spectrofluorimetric analysis"}, "Cytochrome P450 1A1": {"target": "T2, Cytochrome P450 1A1 (Homo sapiens, UniProt P04798)", "T2 sequence (P04798 whole entry)": "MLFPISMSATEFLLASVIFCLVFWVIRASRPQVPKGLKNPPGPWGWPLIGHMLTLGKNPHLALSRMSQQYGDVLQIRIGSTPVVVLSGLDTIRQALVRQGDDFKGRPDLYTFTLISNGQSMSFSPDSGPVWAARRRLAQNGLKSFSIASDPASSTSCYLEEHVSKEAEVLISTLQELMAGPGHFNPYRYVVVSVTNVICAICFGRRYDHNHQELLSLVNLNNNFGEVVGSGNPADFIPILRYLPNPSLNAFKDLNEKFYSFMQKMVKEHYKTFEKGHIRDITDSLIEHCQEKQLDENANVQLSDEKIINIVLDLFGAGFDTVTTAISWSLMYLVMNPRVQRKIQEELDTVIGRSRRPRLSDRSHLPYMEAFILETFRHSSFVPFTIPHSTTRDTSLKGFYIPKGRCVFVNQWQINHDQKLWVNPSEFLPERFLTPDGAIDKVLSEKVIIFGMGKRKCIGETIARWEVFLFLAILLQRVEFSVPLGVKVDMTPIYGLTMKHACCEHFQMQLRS", "test": "Inhibition of CYP1A1 (unknown origin)-mediated deethylation of resorufin ethyl ether after 5 mins by spectrofluorimetric analysis", "method_in_brief": "as §1"}}}
{"smiles": "O=c1cccc2oc(-c3cccc4c3C=CCO4)cc(O)c1-2", "values": [{"measurement": "IC50 at 5 min", "setting": "CYP2A6", "value": "> 25", "unit": "µM"}, {"measurement": "IC50", "setting": "[1]", "value": "> 25", "unit": "µM"}]}
{"smiles": "O=c1cccc2oc(-c3ccc4c(c3)C=CCO4)cc(O)c1-2", "values": [{"measurement": "IC50 at 5 min", "setting": "CYP2A6", "value": "> 25", "unit": "µM"}, {"measurement": "IC50", "setting": "[1]", "value": "> 25", "unit": "µM"}]}
{"smiles": "O=c1cc(-c2ccccc2)oc2cccc(O)c12", "note": "[5-Hydroxy-2-phenyl-chromen-4-one]", "values": [{"measurement": "IC50", "setting": "Cytochrome P450 1A1", "value": 4.03, "unit": "µM"}]}
{"smiles": "C#CCOc1ccc(-c2cc(O)c3c(=O)cccc-3o2)cc1", "values": [{"measurement": "IC50 at 5 min", "setting": "CYP2A6", "value": "> 25", "unit": "µM"}, {"measurement": "IC50", "setting": "[1]", "value": "> 25", "unit": "µM"}]}
{"smiles": "O=c1cccc2oc(-c3ccc4c(c3)OCC=C4)cc(O)c1-2", "values": [{"measurement": "IC50 at 5 min", "setting": "CYP2A6", "value": "> 25", "unit": "µM"}, {"measurement": "IC50", "setting": "[1]", "value": "> 25", "unit": "µM"}]}
{"smiles": "C#CCOc1cccc(-c2cc(O)c3c(=O)cccc-3o2)c1", "values": [{"measurement": "IC50 at 5 min", "setting": "CYP2A6", "value": "> 25", "unit": "µM"}, {"measurement": "IC50", "setting": "[1]", "value": 4.08, "unit": "µM"}]}
